From EPA's CvTdb concentration-time database

Legend:
[1] = tested on: Rat; assay: concentration in plasma after dosing; conditions: dosed: Tetralin, 2 mg/kg, iv, Male, Harlan Sprague Dawley
[2] = tested on: Rat; assay: concentration in plasma after dosing; conditions: dosed: Tetralin, 2 mg/kg, iv, Male, Harlan Sprague Dawley; remark: listed apart in the source
[3] = tested on: Rat; assay: concentration in plasma after dosing; conditions: dosed: Tetralin, 2 mg/kg, iv, Male, Harlan Sprague Dawley; remark: listed apart in the source
[4] = tested on: Rat; assay: concentration in plasma after dosing; conditions: 2 h; dosed: Tetralin; 20 mg/kg; iv; Female; Harlan Sprague Dawley
[5] = tested on: Rat; assay: concentration in plasma after dosing; conditions: dosed: Tetralin, 20 mg/kg, iv, Female, Harlan Sprague Dawley
[6] = tested on: Rat; assay: concentration in plasma after dosing; conditions: dosed: Tetralin, 2 mg/kg, iv, Male, Harlan Sprague Dawley; remark: listed apart in the source
[7] = tested on: Rat; assay: concentration in plasma after dosing; conditions: dosed: Tetralin, 20 mg/kg, iv, Female, Harlan Sprague Dawley; remark: listed apart in the source
[8] = tested on: Rat; assay: concentration in plasma after dosing; conditions: dosed: Isoeugenol, 17 mg/kg, oral, Female, F344/N
[9] = tested on: Rat; assay: concentration in plasma after dosing; conditions: 10 min; dosed: Isoeugenol; 17 mg/kg; oral; Male; F344/N
[10] = tested on: Rat; assay: concentration in plasma after dosing; conditions: dosed: Isoeugenol, 17 mg/kg, oral, Male, F344/N
[11] = tested on: Rat; assay: concentration in plasma after dosing; conditions: dosed: Isoeugenol, 17 mg/kg, oral, Female, F344/N; remark: listed apart in the source
[12] = tested on: Rat; assay: concentration in plasma after dosing; conditions: dosed: Isoeugenol, 70 mg/kg, oral, Male, F344/N
[13] = tested on: Rat; assay: concentration in plasma after dosing; conditions: 2 min; dosed: Isoeugenol; 17 mg/kg; oral; Male; F344/N
[14] = tested on: Rat; assay: concentration in plasma after dosing; conditions: dosed: Isoeugenol, 17 mg/kg, oral, Male, F344/N; remark: listed apart in the source
[15] = tested on: Rat; assay: concentration in plasma after dosing; conditions: dosed: Isoeugenol, 17 mg/kg, oral, Female, F344/N; remark: listed apart in the source
[16] = tested on: human; assay: concentration in blood after dosing; conditions: dosed: styrene, 80 ppm, inhalation, duration: 6 hr
Method in brief: (§1)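 Data points giving concentration or amount against time came from published in vivo toxicokinetic studies and from two structured collections. PubMed searching, classifier screening and manual review located the studies. Most points were digitised from plot screenshots using WebPlotDigitizer, the rest were copied from tables, and all keep their reported units.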

[17] = tested on: human; assay: concentration in blood after dosing; negative times count back from the end of exposure; conditions: dosed: methylethylketone, inhalation, duration: 4 hr, male
Method in brief: as §1

c1ccc2c(c1)CCCC2 [Tetralin]
Conditions | concentration in plasma [µg/g]
[1], 1 h | 0.0468
[1], 24 h | 0.00083
[2], 0.2533 h | 0.406
[2], 6 h | 0.00586
[3], 0.5033 h | 0.208
[3], 8 h | 0.00401
[5], 0.5017 h | 5.04
[5], 8 h | 0.0561
[6], 0.2533 h | 0.362
[6], 6 h | 0.00512
[7], 1 h | 0.797
[7], 24 h | 0.00536

Conditions | concentration in plasma [µg/g]
[4] | 0.52

C/C=C/c1ccc(O)c(OC)c1 [Isoeugenol]
Conditions | concentration in plasma [ng/mL]
[8], 1 h | 129
[8], 5 h | 69.7
[10], 1 h | 39.5
[10], 6 h | 27.7
[11], 0.75 h | 40.3
[11], 6 h | 74.4
[12], 5 h | 106
[12], 5 min | 1020
[14], 1 h | 28.4
[14], 3 h | 68.6
[15], 1.5 h | 26
[15], 2 min | 25.6

Conditions | concentration in plasma [ng/mL]
[9] | 209
[13] | 35.6

C=Cc1ccccc1 [styrene]
[16]
Conditions | concentration in blood [ng/mL]
0.7751 h | 429
2.296 h | 742
4.093 h | 759
5.217 h | 777
6.069 h | 904
6.347 h | 484
7.03 h | 241
7.933 h | 178
10.01 h | 92.2
11.99 h | 61.1
14.2 h | 52.4
18.16 h | 34.7
23.1 h | 26.7
29.98 h | 18.5
46.98 h | 10.1

CCC(C)=O [methylethylketone]
[17]
Conditions | concentration in blood [µM]
0.1373 h, 400 ppm | 216
0.1381 h, 200 ppm | 70.4
0.1632 h, 25 ppm | 2.96
0.1664 h, 25 ppm | 3.3
0.3028 h, 200 ppm | 74.4
0.3068 h, 400 ppm | 201
0.3094 h, 200 ppm | 54.5
0.3251 h, 25 ppm | 2.53
0.3266 h, 25 ppm | 2.69
0.4719 h, 200 ppm | 65.3
0.4774 h, 25 ppm | 2.09
0.4845 h, 200 ppm | 49.1
0.4885 h, 25 ppm | 2.26
0.9614 h, 200 ppm | 40.1
0.9652 h, 200 ppm | 50.5
0.9754 h, 400 ppm | 150
0.9842 h, 25 ppm | 1.52
0.985 h, 25 ppm | 1.61
1.481 h, 200 ppm | 44.7
1.482 h, 200 ppm | 22.9
1.484 h, 400 ppm | 121
1.968 h, 200 ppm | 25.4
1.969 h, 200 ppm | 17.2
1.978 h, 400 ppm | 115
1.982 h, 25 ppm | 0.771
1.983 h, 25 ppm | 0.828
2.965 h, 200 ppm | 24.3
2.966 h, 200 ppm | 14.6
2.966 h, 400 ppm | 98.4
2.996 h, 25 ppm | 0.635
3 h, 25 ppm | 0.521
3.971 h, 200 ppm | 9.24
3.974 h, 200 ppm | 5.93
4.006 h, 25 ppm | 0.63
4.01 h, 25 ppm | 0.532
4.323 h, 400 ppm | 48
4.987 h, 400 ppm | 33.2
5.414 h, 200 ppm | 3.68
5.418 h, 200 ppm | 2.75
7.74 h, 200 ppm | 1.75
28 min, 400 ppm | 171

[17], during exposure
Conditions | concentration in blood [µM]
-122 s, 25 ppm | 4.68
-83 s, 200 ppm | 100
-69 s, 25 ppm | 4.74
-46 s, 400 ppm | 230
-3.994 h, 25 ppm | 0.18
-3.993 h, 25 ppm | 0.263
-3.835 h, 25 ppm | 1.85
-3.83 h, 400 ppm | 47.8
-3.827 h, 25 ppm | 2.22
-3.739 h, 200 ppm | 24.1
-3.681 h, 25 ppm | 2.14
-3.67 h, 25 ppm | 2.79
-3.661 h, 400 ppm | 68.3
-3.508 h, 25 ppm | 2.38
-3.505 h, 25 ppm | 2.71
-3.477 h, 400 ppm | 80
-3.248 h, 200 ppm | 54.2
-3.243 h, 200 ppm | 41.8
-2.997 h, 25 ppm | 3.29
-2.993 h, 25 ppm | 2.68
-2.992 h, 400 ppm | 112
-2.506 h, 200 ppm | 55
-2.505 h, 200 ppm | 58.5
-2.503 h, 400 ppm | 162
-2.017 h, 25 ppm | 3.04
-2.012 h, 25 ppm | 3.56
-1.994 h, 400 ppm | 177
-1.527 h, 200 ppm | 81.5
-1.508 h, 200 ppm | 69.5
-1.022 h, 25 ppm | 4.44
-1.012 h, 25 ppm | 4.01
-1.006 h, 400 ppm | 215
-1 min, 200 ppm | 93
-0.7876 h, 200 ppm | 88.3
-0.7835 h, 200 ppm | 86.7
